From ChEMBL document CHEMBL1125464, “1,3,6-trisubstituted indoles as peptidoleukotriene antagonists: benefits of a second, polar, pyrrole substituent” (J Med Chem, 1992)

Columns and labels:
Cavia porcellus [1] = species: Cavia porcellus; test: Dissociation constant on guinea pig tracheal spirals utilizing LTE4 as agonist; details: Trachea
Cavia porcellus [2] = test: Protection of conscious guinea pig lung function was determined by comparison of time required for the challenged animals to exhibit labored abdominal breathing after oral dose of 10 uM/kg; format: functional
Method in brief: (§1)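 Conscious guinea pigs pretreated with indomethacin (10 mg/kg ip) and propranolol (5 mg/kg ip). Compound in PEG400 (<10% v/v)/PBS given orally 180 min before a challenge of up to 5 min with aerosolized 60 uM LTD4. Time to abdominal dyspnea scored blind. % protection is taken against vehicle controls; no end point by 300 s counts as 100%. Unpaired t test.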

Cavia porcellus [3] = species: Cavia porcellus; test: Inhibition of LTE4 (8 nM) induced contraction of guinea pig tracheal spirals at a concentration of 0.1 uM; format: functional, Trachea
Method in brief: (§2)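 Paired tracheal spirals at 37 °C in Krebs gassed with 95% O2/5% CO2 under 2 g tension, given repeated LTE4 challenges of 10 min. Compound or vehicle added 10 min before a third challenge. % inhibition = (2nd − 3rd response)/2nd × 100, corrected by subtracting the vehicle value. Paired t test, n ≥ 4.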

Cavia porcellus [4] = test: Protection of conscious guinea pig lung function was determined by comparison of time required for the challenged animals to exhibit labored abdominal breathing after oral dose of 30 uM/kg; format: functional
Method in brief: as §1

Cavia porcellus [5] = species: Cavia porcellus; test: Inhibition constant for the displacement of [3H]LTD4 on guinea pig lung parenchymal membranes; parameters: species or system Lung parenchyma
Method in brief: (§3)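 Membranes from perfused lungs of male Hartley guinea pigs (300-400 g) in PIPES pH 7.5 with 10 mM CaCl2, 10 mM MgCl2, 2 mM cysteine and 2 mM glycine. 1 nM 3H-LTD4 at 22 °C for 30 min; nonspecific binding with 2 uM LTD4. Filtration, then scintillation counting. IC50 by nonlinear least squares, Ki by Cheng-Prusoff; mean of two experiments in duplicate.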

Cavia porcellus [6] = species: Cavia porcellus; test: Inhibition of LTE4 (8 nM) induced contraction of guinea pig tracheal spirals at a concentration of 1 nM; format: functional, Trachea
Method in brief: as §2

Cavia porcellus [7] = species: Cavia porcellus; test: Compound was evaluated for the displacement of [3H]LTD4 on guinea pig lung parenchymal membranes; parameters: species or system Lung parenchyma
Method in brief: as §3

Cavia porcellus [8] = species: Cavia porcellus; test: Inhibition of LTE4 (8 nM) induced contraction of guinea pig tracheal spirals at a concentration of 10 nM; format: functional, Trachea
Method in brief: as §2

[9] = Negative logarithm of the molar dissociation constant; format: ADME
Method in brief: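 Paired guinea pig tracheal spirals at 37 °C in Krebs gassed with 95% O2/5% CO2, 2 g resting tension. Responses expressed relative to 30 uM carbachol. Antagonist or vehicle preincubated 30 min, then cumulative LTE4 concentration-response curves, one per tissue. EC50 by linear regression; KB = [antagonist]/(dose ratio − 1), per Furchgott.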

Cavia porcellus [10] = test: Protection of conscious guinea pig lung function was determined by comparison of time required for the challenged animals to exhibit labored abdominal breathing after oral dose of 3 uM/kg; format: functional
Method in brief: as §1

Cavia porcellus [11] = species: Cavia porcellus; test: Inhibition of LTE4 (8 nM) induced contraction of guinea pig tracheal spirals at a concentration of 3.3 uM; format: functional, Trachea
Method in brief: as §2

Cavia porcellus [12] = species: Cavia porcellus; test: Inhibition of LTE4 (8 nM) induced contraction of guinea pig tracheal spirals at a concentration of 0.5 uM; NS=not statistically significant; format: functional; details: Trachea
Method in brief: as §2

Cavia porcellus [13] = species: Cavia porcellus; test: Inhibition of LTE4 (8 nM) induced contraction of guinea pig tracheal spirals at a concentration of 0.33 uM; format: functional, Trachea
Method in brief: as §2

Cavia porcellus [14] = species: Cavia porcellus; test: Inhibition of LTE4 (8 nM) induced contraction of guinea pig tracheal spirals at a concentration of 10 uM; format: functional, Trachea
Method in brief: as §2

Cavia porcellus [15] = test: Protection of conscious guinea pig lung function was determined by comparison of time required for the challenged animals to exhibit labored abdominal breathing after oral dose of 1 uM/kg; format: functional
Method in brief: as §1

Cavia porcellus [16] = species: Cavia porcellus; test: Inhibition of LTE4 (8 nM) induced contraction of guinea pig tracheal spirals at a concentration of 100 nM; format: functional, Trachea
Method in brief: as §2

Cavia porcellus [17] = species: Cavia porcellus; test: Inhibition of LTE4 (8 nM) induced contraction of guinea pig tracheal spirals at a concentration of 3.3 uM; NS=not statistically significant; format: functional; details: Trachea
Method in brief: as §2

## COC(=O)CCc1cn(Cc2ccc(C(=O)NS(=O)(=O)c3ccccc3)cc2OC)c2cc(NC(=O)CC3CCCC3)ccc12
Cavia porcellus [1]
  Kb: 0.273 nM
Cavia porcellus [2]
  Protection: 63%

## COc1cc(C(=O)NS(=O)(=O)c2ccccc2)ccc1Cn1cc(CCC(=O)O)c2ccc(NC(=O)CC3CCCC3)cc21
Cavia porcellus [1]
  Kb: 0.0731 nM
Cavia porcellus [2]
  Protection: 35%

## COc1cc(C(=O)O)ccc1Cn1cc(Cl)c2ccc(NC(=O)OC3CCCC3)cc21
Cavia porcellus [3]
  Inhibition: 41%

## CNC(=O)CCc1cn(Cc2ccc(C(=O)NS(=O)(=O)c3ccccc3C)cc2OC)c2cc(C(=O)NCC3CCCC3)ccc12
Cavia porcellus [4]
  Protection: 44%
Cavia porcellus [5]
  Ki: 1.53 nM
Cavia porcellus [1]
  Kb: 0.399 nM
Cavia porcellus [6]
  Inhibition: 57%

## COc1cc(C(=O)NS(=O)(=O)c2ccccc2C)ccc1Cc1cn(C)c2ccc(C(=O)NCC3CCCC3)cc12
Cavia porcellus [1]
  Kb: 4.28 nM
Cavia porcellus [7]
  Ki: 3.21 nM
Cavia porcellus [8]
  Inhibition: 36%

## COc1cc(C(=O)O)ccc1Cn1ccc2ccc(NC(=O)OC3CCCC3)cc21
Cavia porcellus [3]
  Inhibition: 61%
Cavia porcellus [1]
  Kb: 15.7 nM

## COc1cc(C(=O)NS(=O)(=O)c2ccccc2C)ccc1Cc1nn(C)c2ccc(C(=O)NCC3CCCC3)cc12
Cavia porcellus [7]
  Ki: 1.87 nM

## COc1cc(C(=O)O)ccc1Cn1cc(C)c2ccc(NC(=O)CC3CCCC3)cc21
Cavia porcellus [3]
  Inhibition: 59%

## COc1cc(C(=O)NS(=O)(=O)c2ccccc2C)ccc1Cn1cc(CC(C)C(=O)N(C)C)c2ccc(C(=O)NCC3CCCC3)cc21 (centres undefined)
Cavia porcellus [1]
  Kb: 0.65 nM
Cavia porcellus [7]
  Ki: 2.32 nM
Cavia porcellus [2]
  Protection: 37%

## COc1cc(C(=O)NS(=O)(=O)c2ccccc2)ccc1Cc1c[nH]c2ccc(NC(=O)OC3CCCC3)cc12
[9]
  pKB: 9.84

## COc1cc(C(=O)NS(=O)(=O)c2ccccc2)ccc1Cn1ccc2ccc(NC(=O)OC3CCCC3)cc21
Cavia porcellus [1]
  Kb: 0.29 nM

## COc1cc(C(=O)NS(=O)(=O)c2ccccc2C)ccc1Cn1cc(CCC(=O)N2CCCC2)c2ccc(C(=O)NCC3CCCC3)cc21
Cavia porcellus [10]
  Protection: 49%

## COc1cc(C(=O)NS(=O)(=O)c2ccccc2)ccc1Cn1c2c(c3ccc(NC(=O)CC4CCCC4)cc31)CCCC2
Cavia porcellus [1]
  Kb: 7.73 nM

## COc1cc(C(=O)O)ccc1Cc1c[nH]c2ccc(NC(=O)OC3CCCC3)cc12
[9]
  pKB: 7.32

## CCCCOC(=O)Nc1ccc2c(C)c(C)n(Cc3ccc(C(=O)O)cc3OC)c2c1
Cavia porcellus [11]
  Inhibition: 81%
Cavia porcellus [12]
  NS: not statistically significant

## COc1cc(C(=O)NS(=O)(=O)c2ccccc2)ccc1Cn1ccc2ccc(NC(=O)CC3CCCC3)cc21
Cavia porcellus [4]
  Protection: 43%
Cavia porcellus [1]
  Kb: 0.243 nM

## COc1cc(C(=O)NS(=O)(=O)c2ccccc2)ccc1Cn1cc(C(C)=O)c2ccc(NC(=O)OC3CCCC3)cc21
Cavia porcellus [1]
  Kb: 0.123 nM

## CNC(=O)CCc1cn(Cc2ccc(C(=O)NS(=O)(=O)c3ccccc3)cc2OC)c2cc(NC(=O)CC3CCCC3)ccc12
Cavia porcellus [1]
  Kb: 0.0197 nM
Cavia porcellus [2]
  Protection: 74%

## CCCn1cc(Cc2ccc(C(=O)NS(=O)(=O)c3ccccc3)cc2OC)c2cc(NC(=O)OC3CCCC3)ccc21
[9]
  pKB: 8.44

## CCCCOC(=O)Nc1ccc2c(Cl)cn(Cc3ccc(C(=O)O)cc3OC)c2c1
Cavia porcellus [1]
  Kb: 92.7 nM
Cavia porcellus [13]
  Inhibition: 52%

## CCN(CC)C(=O)CCn1cc(Cc2ccc(C(=O)NS(=O)(=O)c3ccccc3C)cc2OC)c2cc(C(=O)NCC3CCCC3)ccc21
Cavia porcellus [7]
  Ki: 0.43 nM

## COc1cc(C(=O)O)ccc1Cc1cn(C)c2ccc(NC(=O)CC3CCCC3)cc12
Cavia porcellus [3]
  Inhibition: 94%

## COc1cc(C(=O)O)ccc1Cc1nn(C)c2ccc(C(=O)NCC3CCCC3)cc12
Cavia porcellus [11]
  Inhibition: 37%

## COc1cc(C(=O)O)ccc1Cn1cc(C(C)=O)c2ccc(NC(=O)OC3CCCC3)cc21
Cavia porcellus [3]
  Inhibition: 83%

## COc1cc(C(=O)NS(=O)(=O)c2ccccc2C)ccc1Cn1cc(CCC(N)=O)c2ccc(NC(=O)CC3CCCC3)cc21
Cavia porcellus [10]
  Protection: 63%
Cavia porcellus [1]
  Kb: 0.095 nM

## COc1cc(C(=O)NS(=O)(=O)c2ccccc2)ccc1Cc1cn(C2CCCC2)c2ccc(NC(=O)OC3CCCC3)cc12
[9]
  pKB: 7.84

## COc1cc(C(=O)O)ccc1Cc1cn(C2CCCC2)c2ccc(NC(=O)OC3CCCC3)cc12
[9]
  pKB: 7.67

## COc1cc(C(=O)NS(=O)(=O)c2ccccc2)ccc1Cc1cn(C)c2ccc(NC(=O)OC3CCCC3)cc12
[9]
  pKB: 9.69

## COc1cc(C(=O)NS(=O)(=O)c2ccccc2C)ccc1Cc1cn(C)c2ccc(NC(=O)CC3CCCC3)cc12
Cavia porcellus [1]
  Kb: 0.245 nM
Cavia porcellus [7]
  Ki: 0.3 nM

## COc1cc(C(=O)O)ccc1Cn1ccc2ccc(NC(=O)CC3CCCC3)cc21
Cavia porcellus [3]
  Inhibition: 34%
Cavia porcellus [1]
  Kb: 20.7 nM

## CCN(CC)C(=O)/C=C/c1cn(Cc2ccc(C(=O)NS(=O)(=O)c3ccccc3C)cc2OC)c2cc(C(=O)NCC3CCCC3)ccc12
Cavia porcellus [7]
  Ki: 4.9 nM

## COc1cc(C(=O)NS(=O)(=O)c2ccccc2)ccc1Cn1cc(CCC(N)=O)c2ccc(OCCC3CCCC3)cc21
Cavia porcellus [1]
  Kb: 10.3 nM
Cavia porcellus [8]
  Inhibition: 29%

## COc1cc(C(=O)NS(=O)(=O)c2ccccc2C)ccc1Cn1cc(CCC(=O)N2CCOCC2)c2ccc(C(=O)NCC3CCCC3)cc21
Cavia porcellus [1]
  Kb: 0.289 nM
Cavia porcellus [2]
  Protection: 53%

## COc1cc(C(=O)NS(=O)(=O)c2ccccc2C)ccc1Cc1cn(C(C)C(=O)N(C)C)c2ccc(C(=O)NCC3CCCC3)cc12 (centres undefined)
Cavia porcellus [1]
  Kb: 12.1 nM

## COc1cc(C(=O)O)ccc1Cn1ccc2ccc(OCCC3CCCC3)cc21
Cavia porcellus [14]
  Inhibition: 75%

## CCCC(=O)c1cn(Cc2ccc(C(=O)NS(=O)(=O)c3ccccc3)cc2OC)c2cc(NC(=O)CC3CCCC3)ccc12
Cavia porcellus [1]
  Kb: 0.496 nM

## COc1cc(C(=O)NS(=O)(=O)c2ccccc2)ccc1Cn1cc(Cl)c2ccc(NC(=O)OC3CCCC3)cc21
Cavia porcellus [1]
  Kb: 0.718 nM

## COc1cc(C(=O)O)ccc1Cn1ccc2ccc(C(=O)OCC3CCCC3)cc21
Cavia porcellus [11]
  Inhibition: 10%
Cavia porcellus [14]
  Inhibition: 74%

## COc1cc(C(=O)O)ccc1Cc1cn(C)c2ccc(NC(=O)OC3CCCC3)cc12
[9]
  pKB: 7.84

## COc1cc(C(=O)NS(=O)(=O)c2ccccc2C)ccc1Cn1ccc2ccc(NC(=O)CC3CCCC3)cc21
Cavia porcellus [1]
  Kb: 0.106 nM
Cavia porcellus [15]
  Protection: 40%

## CCCn1cc(Cc2ccc(C(=O)O)cc2OC)c2cc(NC(=O)OC3CCCC3)ccc21
[9]
  pKB: 7.72

## CCCCOC(=O)Nc1ccc2cc(C)n(Cc3ccc(C(=O)O)cc3OC)c2c1
Cavia porcellus [11]
  Inhibition: 41%

## COc1cc(C(=O)NS(=O)(=O)c2ccccc2C)ccc1Cn1ccc2ccc(OCCC3CCCC3)cc21
Cavia porcellus [16]
  Inhibition: 21%

## CCCCOC(=O)Nc1ccc2c(Br)c(Br)n(Cc3ccc(C(=O)O)cc3OC)c2c1
Cavia porcellus [17]
  NS: not statistically significant

## COc1cc(C(=O)O)ccc1Cn1ccc2ccc(C(=O)NCC3CCCC3)cc21
Cavia porcellus [11]
  Inhibition: 45%

## COc1cc(C(=O)NS(=O)(=O)c2ccccc2C)ccc1Cn1cc(CCC(=O)N2CCC(C)(C)CC2)c2ccc(C(=O)NCC3CCCC3)cc21
Cavia porcellus [1]
  Kb: 4.45 nM

## COc1cc(C(=O)NS(=O)(=O)c2ccccc2C)ccc1Cn1cc(C)c2ccc(C(=O)NCC3CCCC3)cc21
Cavia porcellus [7]
  Ki: 9.89 nM

## CCCC(=O)c1cn(Cc2ccc(C(=O)O)cc2OC)c2cc(NC(=O)CC3CCCC3)ccc12
Cavia porcellus [3]
  Inhibition: 96%

## COc1cc(C(=O)NS(=O)(=O)c2ccccc2)ccc1Cn1ccc2ccc(C(=O)NCC3CCCC3)cc21
Cavia porcellus [16]
  Inhibition: 46%
Cavia porcellus [5]
  Ki: 86.8 nM
Cavia porcellus [1]
  Kb: 14.2 nM

## CCN(CC)C(=O)CCc1cn(Cc2ccc(C(=O)NS(=O)(=O)c3ccccc3C)cc2OC)c2cc(C(=O)NCC3CCCC3)ccc12
Cavia porcellus [7]
  Ki: 0.54 nM

## COc1cc(C(=O)O)ccc1Cn1cc(C)c2ccc(C(=O)NCC3CCCC3)cc21
Cavia porcellus [17]
  NS: not statistically significant
